The results in this text go back to ChEMBL document CHEMBL1135645, “Synthesis and evaluation of analogues of 5'-([(Z)-4-amino-2-butenyl]methylamino)-5'-deoxyadenosine as inhibitors of tumor cell growth, trypanosomal growth, and HIV-1 infectivity” (J Med Chem, 2002).

Experiment [1] concerns MCF7. Description: In vitro anti Neoplastic Activity against Adriamycin resistant Human Breast adenocarcinoma MCF7-Adr Cell lines. The class given is functional, cell-based. In short, it runs like this: (§1)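 SRB growth assay. Cell lines were grown as monolayers in RPMI-1640 with 5% FCS, 5% NuSerum IV, 20 mM HEPES and 2 mM glutamine, and seeded at 400–1200 cells/well. They attached for 15–18 h before drug. Ten concentrations over 5 logs were tested, with final DMSO ≤0.25%. Exposure was 72 h at 37 °C. Cells were TCA-fixed, stained with sulforhodamine B and read at OD 570 nm. IC50 is 50% growth inhibition.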

The subject of experiment [2] is MCF7. Description: In vitro anti Neoplastic Activity against Human Breast adenocarcinoma MCF-7 Cell lines. The experiment is classed as functional, cell-based. In short, it runs like this: as §1
Experiment [3] deals with A549. Description: In vitro anti Neoplastic Activity against Human non small cell lung carcinoma A549 Cell lines. The experiment is classed as functional, cell-based. In short, it runs like this:
as §1

The subject of experiment [4] is HT-29. Briefly: In vitro anti Neoplastic Activity in Human Colon adenocarcinoma HT-29 Cell lines. The class given is functional, cell-based. In short, it runs like this: as §1
Experiment [5] has as its system A121. Briefly: In vitro anti Neoplastic Activity against Human ovarian carcinoma A121 Cell lines. The class given is functional, cell-based. In short, it runs like this:
as §1

Experiment [6] deals with L1210. Description: In Vitro inhibition of L1210 Murine Leukemia Cells by the compound at a dose of 100 uM. The following applies: Mus musculus. The class given is functional.
For experiment [7], the system named is L1210. Briefly: In vitro Anti Neoplastic Activity against L1210 murine leukemia Cell lines. The experiment is classed as functional, cell-based. The following applies: Mus musculus. In short, it runs like this: as §1
The subject of experiment [8] is Trypanosoma brucei rhodesiense. Description: In Vitro inhibition of Trypanosomal 243 (KETRI)strain by the compound at a dose of 100 uM. The class given is functional.
In experiment [9] the test system is Trypanosoma brucei brucei. Briefly: In Vitro inhibition of Trypanosomal 110 (EATRO)strain by the compound at a dose of 100 uM. The class given is functional.
The subject of experiment [10] is CCRF-CEM. Description: Concentration that causes morphological changes in noninfected CEM-SS cells. The experiment is classed as functional. The following applies: Homo sapiens, read-out: TC50 (the source's name).
In experiment [11] the test system is Human immunodeficiency virus 1. Description: In Vitro Anti-HIV activity in CEM cells. The experiment is classed as functional, organism-based. The following applies: Human immunodeficiency virus 1, CCRF-CEM. In short, it runs like this: (§2)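 Syncytial plaque assay: log-phase CEM-SS cells were PBS-washed and plated at 50 000 per well in serum-free RPMI-1640 on poly-L-lysine-coated wells (30 min, 37 °C). They were inoculated with HIV-1 (60–90 PFU) for 120 min, then overlaid with compound in growth medium (2-fold dilutions, 0.00015–20 μM). A second overlay followed on day 3, with 5 days total. EC50 is 50% inhibition of plaque formation. TC50 is morphological change in noninfected CEM-SS cells.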

The subject of experiment [12] is A549. Briefly: In vitro anti Neoplastic Activity against Human non small cell lung carcinoma A549 Cell lines;Value ranges from (3-10). The experiment is classed as functional, cell-based. In short, it runs like this: as §1
Experiment [13] deals with HT-29. Briefly: In vitro anti Neoplastic Activity in Human Colon adenocarcinoma HT-29 Cell lines;Value ranges from (3-30). The experiment is classed as functional, cell-based. In short, it runs like this: as §1
In experiment [14] the test system is A121. Description: In vitro anti Neoplastic Activity against Human ovarian carcinoma A121 Cell lines;Value ranges from (1-30). The class given is functional, cell-based. In short, it runs like this: as §1
Experiment [15] has as its system L1210. Description: In vitro inhibition of AdoMetDC derived from L1210 Murine Leukemia Cells. The class given is functional. The following applies: Mus musculus, read-out: ID50 (the source's name).
The subject of experiment [16] is Mus musculus. Description: Nnumber of mice cured to that of 5 treated with the compound at 50 mg/kg for 3 days. The experiment is classed as functional.
Experiment [17] relates to Mus musculus. Description: Number of mice cured to that of 5 treated with the compound at 100 mg/kg for 7 days. The experiment is classed as functional.
For experiment [18], the system named is Mus musculus. Description: Number of mice cured to that of 5 treated with the compound at 10 mg/kg for 3 days. The class given is functional.
Experiment [19] relates to Mus musculus. Description: Number of mice cured to that of 5 treated with the compound at 25 mg/kg for 3 days. The class given is functional.
Experiment [20] has as its system Mus musculus. Description: Number of mice cured to that of 5 treated with the compound at 25 mg/kg for 7 days. The class given is functional.
Experiment [21] deals with Mus musculus. Briefly: Number of mice cured to that of 5 treated with the compound at 50 mg/kg for 7 days. The experiment is classed as functional.
For experiment [22], the system named is Trypanosoma brucei rhodesiense. Briefly: In vitro anti trypanosomal activity against Trypanosomal 243 As 10e-3 (KETRI)strain. The class given is functional, organism-based.
The subject of experiment [23] is Trypanosoma brucei rhodesiense. Briefly: In vitro anti trypanosomal activity against Trypanosomal 269 (KETRI)strain. The experiment is classed as functional, organism-based.
The test system of experiment [24] is Trypanosoma brucei brucei. Briefly: In vitro anti trypanosomal activity against Trypanosomal 110 (EATRO)strain. The experiment is classed as functional, organism-based.
The test system of experiment [25] is Trypanosoma brucei rhodesiense. Briefly: In vitro anti trypanosomal activity against Trypanosomal 243 (KETRI)strain. The class given is functional, organism-based.
For experiment [26], the system named is Trypanosoma brucei brucei. Description: Mean survival days against T.b. brucei LAB 110 EATRO tested in mice administration at 100 mg/kg for 7 days. The experiment is classed as functional. In short, it runs like this:
(§3)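 Female Swiss-Webster mice (20 g) were infected with 2.5×10^5 trypanosomes from a rat infection. Compounds were dissolved in water and given at the stated daily dose by 7 day miniosmotic pumps implanted aseptically. There were 5 mice per group. Viability was checked daily and tail-vein blood smears weekly. The value is mean survival in days. Mice were scored cured if they survived >30 days beyond untreated controls with no parasitemia.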

Experiment [27] has as its system Trypanosoma brucei brucei. Description: Mean survival days against T.b. brucei LAB 110 EATRO tested in mice administration at 25 mg/kg for 7 days. The class given is functional. In short, it runs like this:
as §3

The test system of experiment [28] is Trypanosoma brucei brucei. Briefly: Mean survival days against T.b. brucei LAB 110 EATRO tested in mice administration at 50 mg/kg for 7 days. The experiment is classed as functional. In short, it runs like this:
as §3

Experiment [29] has as its system Trypanosoma brucei brucei. Briefly: Mean survival days against T.b. peritoneal administration at 10 mg/kg for 3 days. The class given is functional.
For experiment [30], the system named is Trypanosoma brucei brucei. Description: Mean survival days against T.b. peritoneal administration at 25 mg/kg for 3 days. The class given is functional.
For experiment [31], the system named is Trypanosoma brucei brucei. Briefly: Mean survival days against T.b. peritoneal administration at 50 mg/kg for 3 days. The experiment is classed as functional.
The test system of experiment [32] is Trypanosoma brucei rhodesiense. Briefly: Mean survival days against T.b. rhodesiense KETRI 243 tested in mice after intra peritoneal administration at 25 mg/kg for 7 days. The class given is functional.
Experiment [33] deals with Trypanosoma brucei rhodesiense. Description: Mean survival days against T.b. rhodesiense KETRI 243 tested in mice after intra peritoneal administration at 50 mg/kg for 7 days. The class given is functional.
Experiment [34] in a line: Differential selectivity as the ratio of TC50 value to that of EC50 value. The class given is functional. In short, it runs like this:
as §2

Experiment [35] is filed under the species Mus musculus. Description: Number of mice cured to that of 5 treated with the compound for 7 days.
Experiment [36] concerns Trypanosoma brucei rhodesiense. Description: Mean survival days against T.b. rhodesiense KETRI 243 tested in mice after intra peritoneal administration at 50 mg/kg for 7 days.
Experiment [37] concerns L1210. Description: In vitro Neoplastic Activity against L1210 mucerine leukemia Cell lines. The class given is functional, cell-based. Conditions: Mus musculus. In short, it runs like this:
as §1

In experiment [38] the test system is Trypanosoma brucei rhodesiense. Briefly: In vitro antitrypanosomal activity against Trypanosomal 243 As 10e-3 (KETRI)strain. The experiment is classed as functional, organism-based.
Experiment [39] relates to Trypanosoma brucei rhodesiense. Description: In vitro antitrypanosomal activity against Trypanosomal 269 (KETRI)strain. The experiment is classed as functional, organism-based.
Experiment [40] deals with Trypanosoma brucei brucei. Description: In vitro antitrypanosomal activity against Trypanosomal 110 (EATRO)strain. The class given is functional, organism-based.
Experiment [41] has as its system Trypanosoma brucei rhodesiense. Description: In vitro antitrypanosomal activity against Trypanosomal 243 (KETRI)strain. The class given is functional, organism-based.

By inhibition is commonly meant the percentage by which the read-out fell short of the control. Higher therefore signals strong suppression. Consider `CN(Cc1ccc(CN)cc1)C[C@H]1OC(n2cnc3c(N)ncnc32)[C@H](O)[C@@H]1O` (stereo partly specified), for which the IC50 in experiment [1] is > 100 µM; in experiment [2], > 100 µM; in experiment [3], > 100 µM; in experiment [4], > 100 µM; in [5], > 100 µM; in [7], > 600 µM. The inhibition at 100 µM in [6] is 21%; in experiment [8], 23%; in [9], 21%.

By EC50 is commonly meant the concentration needed to bring the measured effect to its halfway point. Regarding `CC(=O)OC1C(CN(C)C/C=C\CN)OC(n2cnc3c(N)ncnc32)C1OC(C)=O` (stereo unspecified), the CC50 in experiment [10] stood at 12 µM. The compound further showed an EC50 in experiment [11] of 0.05 µM. Further, the IC50 in experiment [1] was > 100 µM; in [2], 51 µM; in experiment [12] it was 10 µM; in experiment [13] it was 30 µM; in [14], 30 µM; in [15], 0.82 µM. Besides, the IC50 in [7] amounted to 20 µM; in [22], 0.054 µM; in experiment [23], 0.02 µM; in experiment [24] it was 0.014 µM; in [25] it was 0.014 µM. Besides, the No. of cures worked out at 5 in experiment [16]; 4 in experiment [17]; 4 in experiment [18]; 4 in experiment [19]; 5 in experiment [20]; 5 in experiment [21]. For the same compound, the No. cured in [20], in experiment [21] and in [35] was 0 throughout. For the same compound, the MSD in experiment [26] was 26 days; in [27], >34 days; in experiment [28] it was >34 days; in experiment [29], 17 days; in experiment [30], 33 days; in experiment [31] it was >34 days. Moreover, the results for the MSD in experiment [32], in experiment [33] and in experiment [36] were 18 days, 21.2 days and 21.2 days, respectively. Besides, the Ratio in experiment [34] was found to be 240.

For the compound `CN(C/C=C\CN)CCOCn1cnc2c(N)nc(N)nc21`, the IC50 in experiment [1], in experiment [2], in [3], in experiment [4], in experiment [5] and in [15] was > 100 µM each time. Besides, the IC50 in experiment [22] is 0.96 µM; in [23], 11 µM; in experiment [24] it was 10 µM; in experiment [25], 6.6 µM.

Regarding `CN(C/C=C\CN)CC1OC(n2cnc3c(N)ncnc32)CC1O` (stereo unspecified), the IC50 was 20 µM in [15]; 500 µM in [37]; 30 µM in experiment [38]; 74 µM in [39]; 4.2 µM in [40]; 2.9 µM in experiment [41].

As for `CN(C/C=C\CN)C[C@H]1O[C@@H](n2cnc3c(N)nc(N)nc32)[C@H](O)[C@@H]1O`, the IC50 in [22] was 2 µM; in experiment [23], 19 µM; in experiment [24], 4.5 µM; in experiment [25] it was 3.8 µM.
